Measured values reported in publication PMC6354736 (iScience, 2019).

Experiments:
KDM4 = KDM4 demethylase activity/inhibition assay; type: biochemical
LSD1 = LSD1 (Homo sapiens, UniProt O60341); experiment: LSD1 activity/inhibition assay; type: biochemical
OCT4 = experiment: NCCIT-OCT4 response element-driven luciferase reporter assay; type: cell-based, human; details: for induction of OCT4 expression in NCCIT-OCT4 reporter cell line: histone demethylase inhibitors incubated for 48 h
hPSCs = experiment: Viability and maintenance of hPSCs after single cell expansion; type: cell-based, human; details: 10 μM
methylated H3K4 = experiment: In vitro H3K4 methylation assay; type: biochemical; details: micromolar concentrations
KDM5 = KDM5 demethylase activity/inhibition assay; type: biochemical
[1] = test system: human primary fibroblasts; experiment: OSKM episomal reprogramming, TRA-1-60+ colonies counting; type: cell-based
Outline: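 Human primary fibroblasts, including OSKM-resistant lines and fibroblasts carrying an LTR7-EGFP promoter reporter, transfected with episomal OSKM with or without test compound; OSKM-only fibroblasts serve as comparison. ESC-like colonies stained for TRA-1-60, and reprogramming efficiency taken as the count of TRA-1-60-positive colonies.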

NANOG = experiment: NCCIT-NANOG response element-driven luciferase reporter assay; type: cell-based, human
human fibroblasts = experiment: qRT-PCR of reprogramming-associated genes in human fibroblasts; type: cell-based
KDM5D = experiment: Demethylase assay on KDM5D immunoprecipitated from cells; type: biochemical
KDM5C = KDM5C (Homo sapiens, UniProt P41229); experiment: Demethylase assay on KDM5C immunoprecipitated from cells; type: biochemical
Sequence of KDM5C (P41229 whole entry): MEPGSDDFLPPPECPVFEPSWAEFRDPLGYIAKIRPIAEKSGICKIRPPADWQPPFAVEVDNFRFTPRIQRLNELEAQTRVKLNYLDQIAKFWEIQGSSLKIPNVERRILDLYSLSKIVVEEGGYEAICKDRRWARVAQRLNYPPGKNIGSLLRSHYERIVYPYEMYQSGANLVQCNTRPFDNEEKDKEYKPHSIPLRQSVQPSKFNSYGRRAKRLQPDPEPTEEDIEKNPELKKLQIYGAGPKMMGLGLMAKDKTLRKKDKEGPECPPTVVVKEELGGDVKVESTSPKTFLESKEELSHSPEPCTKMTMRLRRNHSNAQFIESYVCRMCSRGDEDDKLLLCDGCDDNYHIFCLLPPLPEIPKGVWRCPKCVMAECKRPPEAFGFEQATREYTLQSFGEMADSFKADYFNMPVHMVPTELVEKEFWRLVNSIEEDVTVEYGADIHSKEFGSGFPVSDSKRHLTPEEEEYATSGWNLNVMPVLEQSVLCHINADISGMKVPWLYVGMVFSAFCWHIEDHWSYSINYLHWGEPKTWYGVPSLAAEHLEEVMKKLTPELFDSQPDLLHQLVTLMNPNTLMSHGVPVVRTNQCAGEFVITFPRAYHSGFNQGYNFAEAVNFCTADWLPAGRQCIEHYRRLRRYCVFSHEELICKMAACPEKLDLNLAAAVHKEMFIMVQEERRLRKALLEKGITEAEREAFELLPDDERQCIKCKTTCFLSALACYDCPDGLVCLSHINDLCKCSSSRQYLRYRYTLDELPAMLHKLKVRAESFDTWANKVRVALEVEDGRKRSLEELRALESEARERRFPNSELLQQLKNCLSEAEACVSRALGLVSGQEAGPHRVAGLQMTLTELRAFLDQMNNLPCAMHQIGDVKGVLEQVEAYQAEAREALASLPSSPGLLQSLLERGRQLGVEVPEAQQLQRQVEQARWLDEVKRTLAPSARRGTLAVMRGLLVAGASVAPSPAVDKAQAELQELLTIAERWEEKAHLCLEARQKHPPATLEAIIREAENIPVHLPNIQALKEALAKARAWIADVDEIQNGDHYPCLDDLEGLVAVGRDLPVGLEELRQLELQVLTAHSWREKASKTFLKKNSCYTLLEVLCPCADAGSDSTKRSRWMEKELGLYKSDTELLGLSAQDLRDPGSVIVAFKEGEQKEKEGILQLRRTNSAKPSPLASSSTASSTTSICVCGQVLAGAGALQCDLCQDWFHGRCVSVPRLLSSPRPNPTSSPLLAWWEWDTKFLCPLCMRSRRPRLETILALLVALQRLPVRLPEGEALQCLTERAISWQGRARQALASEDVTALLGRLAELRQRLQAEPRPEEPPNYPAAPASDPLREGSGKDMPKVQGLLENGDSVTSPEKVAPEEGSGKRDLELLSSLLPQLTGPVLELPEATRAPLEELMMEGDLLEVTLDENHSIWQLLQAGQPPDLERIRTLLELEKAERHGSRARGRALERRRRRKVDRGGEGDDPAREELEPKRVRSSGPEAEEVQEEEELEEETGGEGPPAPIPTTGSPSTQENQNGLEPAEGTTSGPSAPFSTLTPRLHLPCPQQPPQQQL

Cc1ccc(-c2nc3ccc(C)cn3c2CC(=O)N(C)C)cc1 [zolpidem, reference compound]
inhibition of KDM4 (KDM4; micromolar concentrations): inhibited
inhibition of LSD1 activity (LSD1): could not be detected
induction in NCCIT-OCT4 reporter cells (OCT4; 10 μM, 48 h): ~2 fold
maintenance of iPSCs (hPSCs): promoted the maintenance
protection of H3K4 methylation (methylated H3K4): protected
inhibition of KDM5 (KDM5; micromolar concentrations): inhibited
iPSC-like colonies in fibroblasts resistant to OSKM-mediated reprogramming ([1]; 10 μM, with OSKM): appeared
induction in NCCIT-NANOG reporter cells (NANOG; 10 μM, 48 h): ~2 fold

CC(C)c1c(-c2ccccc2)[nH]c2c(C#N)cnn2c1=O [CPI-455]
induction of OCT4 expression in NCCIT-OCT4 reporter cell line (OCT4): 3 fold

Cc1ccc(-c2cn3cc(C)ccc3n2)cc1 [O4I3, 6-methyl-2-(p-tolyl)imidazo[1,2-a]pyridine]
IC50 (KDM4; read-out: KDM4 IC50, whole-cell nuclear extraction): 249 nM
inhibition of LSD1 activity (LSD1): could not be detected
inhibitory effect on LSD1 (LSD1; even at a concentration of 100 μM): hardly detected
increase of CDH1 mRNA (human fibroblasts; human fibroblasts): about 100 fold
induction of NANOG mRNA (human fibroblasts; human fibroblasts): approximately 10 fold
increase of SOX2 mRNA (human fibroblasts; human fibroblasts, 50 nM): about 100 fold
induction of OCT4 mRNA (human fibroblasts; human fibroblasts, 50 nM): approximately 10 fold
CDH1 mRNA level versus hPSCs (human fibroblasts; treated human fibroblasts): approximately 10%
NANOG mRNA level versus hPSCs (human fibroblasts; treated human fibroblasts): ~1%
OCT4 mRNA level versus hPSCs (human fibroblasts; treated human fibroblasts): ~0.1%
SOX2 mRNA level versus hPSCs (human fibroblasts; treated human fibroblasts): ~1%
induction of OCT4 (OCT4; NCCIT-OCT4 reporter cells, low nanomolar doses, compared with untreated cells): ~10 fold
fold less potent IC50 on KDM5D than on KDM5A (KDM5D): 20 fold
IC50 (KDM5; read-out: KDM5 IC50, whole-cell nuclear extraction): 0.79 nM
increase of the number of TRA-1-60-positive colonies ([1]; 50 nM added to OSKM, HF1 and HF2, compared with OSKM-only-treated fibroblasts): 10–20 times
iPSC-like colonies in fibroblasts resistant to OSKM-mediated reprogramming ([1]; HFF-LTR7-EGFP and HF4, with OSKM): appeared
episome-based reprogramming efficiency ([1]; with compound, from ∼0.01% without): ~0.1%
fold less potent IC50 on KDM5C than on KDM5A (KDM5C): 40 fold
induction of NANOG (NANOG; NCCIT-NANOG reporter cells, low nanomolar doses, compared with untreated cells): ~10 fold

Clc1ccc(N/N=C(\c2ccccc2)c2ccccn2)nc1 [JIB-04]
induction of OCT4 expression in NCCIT-OCT4 reporter cell line (OCT4): 5 fold
